Measurements taken from ChEMBL document CHEMBL1131138, “A novel class of orally active non-peptide bradykinin B2 receptor antagonists. 3. Discovering bioisosteres of the imidazo[1,2-a] pyridine moiety” (J Med Chem, 1998).

target: T1, B2 bradykinin receptor (Cavia porcellus, UniProt O70526); assay: Concentration required to inhibit specific binding of [ 3H]BK (0.06 nM) to Bradykinin receptor B2 in guinea pig ileum membrane preparations by 50%.; assay type: cell membranes
T1 sequence (O70526 whole entry): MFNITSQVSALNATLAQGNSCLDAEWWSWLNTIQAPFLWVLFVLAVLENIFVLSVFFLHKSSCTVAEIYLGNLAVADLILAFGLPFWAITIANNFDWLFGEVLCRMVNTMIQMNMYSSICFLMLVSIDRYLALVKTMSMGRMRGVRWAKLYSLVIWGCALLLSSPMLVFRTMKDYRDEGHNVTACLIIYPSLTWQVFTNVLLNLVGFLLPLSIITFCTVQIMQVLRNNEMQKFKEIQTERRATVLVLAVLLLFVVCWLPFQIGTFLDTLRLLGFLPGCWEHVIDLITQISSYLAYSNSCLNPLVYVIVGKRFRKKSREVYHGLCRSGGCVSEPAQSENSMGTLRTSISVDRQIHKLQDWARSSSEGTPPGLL
In short: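 Ileal membranes from male Hartley guinea pigs (0.2 mg protein/mL) in TES buffer pH 6.8 with phenanthroline, bacitracin, DTT, captopril and BSA. Incubated with 0.06 nM [3H]BK plus compound for 60 min at room temperature, then filtered through GF/B and counted by scintillation.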

`Cc1cnc2cccc(OCc3c(C)ccc(N(C)C(=O)CNC(=O)/C=C/c4ccc(C(=O)N(C)C)cc4)c3C)c2n1` and `CNC(=O)c1ccc(/C=C/C(=O)NCC(=O)N(C)c2ccc(C)c(COc3cccc4ncc(C)nc34)c2C)cc1` are within 1.5-fold of each other in IC50: 4.1 nM for the first, 3.5 nM for the second.

Going from `CCn1c(C)nc2c(OCc3c(Cl)ccc(N(C)C(=O)CNC(=O)/C=C/c4ccc(C(=O)NC)cc4)c3Cl)cccc21` to `CNC(=O)c1ccc(/C=C/C(=O)NCC(=O)N(C)c2ccc(Cl)c(COc3cccc4c3nc(-c3ccccc3)n4C)c2Cl)cc1`, the IC50 rises from 8.9 nM to 510 nM (57-fold). The first is the more potent here.

Compared with `CNC(=O)c1ccc(/C=C/C(=O)NCC(=O)N(C)c2ccc(C)c(COc3cccc4c3nc(C(C)=O)n4C)c2C)cc1`, `CNC(=O)c1ccc(/C=C/C(=O)NCC(=O)N(C)c2ccc(C)c(COc3cccc4c3nc(N(C)C)n4C)c2C)cc1` is 5.3-fold lower in IC50: 200 nM for the first, 38 nM for the second.

Compared with `Cc1cnc2cccc(OCc3c(Cl)ccc(N(C)C(=O)CNC(=O)/C=C/c4ccc(N5CCCC5=O)cc4)c3Cl)c2n1`, `Cc1cnc2cccc(OCc3c(Cl)ccc(N(C)C(=O)CNC(=O)/C=C/c4ccc(C(=O)N(C)C)cc4)c3Cl)c2n1` is 1.7-fold higher in IC50: 1.1 nM for the first, 1.9 nM for the second.

Compared with `CNC(=O)c1ccc(/C=C/C(=O)NCC(=O)N(C)c2ccc(C)c(COc3cccc4ccc(C)nc34)c2C)cn1`, `CNC(=O)c1ccc(/C=C/C(=O)NCC(=O)N(C)c2ccc(C)c(COc3cccc4ncc(C)nc34)c2C)cn1` is 8.2-fold higher in IC50: 2.2 nM for the first, 18 nM for the second.

First: Cc1ccc2cccc(OCc3c(Cl)ccc(N(C)C(=O)CNC(=O)/C=C/c4ccc(C(=O)Nc5ccccn5)cc4)c3Cl)c2n1
Second: Cc1ccc2cccc(OCc3c(Cl)ccc(N(C)C(=O)CNC(=O)/C=C/c4ccc(C(=O)Nc5ccccc5)cc4)c3Cl)c2n1
The IC50 of the first is 1.7-fold higher: 11 nM for the first, 6.3 nM for the second.

Compared with `Cc1ccc2cccc(OCc3c(C)ccc(N(C)C(=O)CNC(=O)/C=C/c4ccc(N5CCCC5=O)nc4)c3C)c2n1`, `CC(=O)Nc1ccc(/C=C/C(=O)NCC(=O)N(C)c2ccc(C)c(COc3cccc4ncc(C)nc34)c2C)cn1` is 34-fold higher in IC50: 1.4 nM for the first, 48 nM for the second.

Going from `CCOc1nc2c(OCc3c(C)ccc(N(C)C(=O)CNC(=O)/C=C/c4ccc(C(=O)NC)cc4)c3C)cccc2n1C` to `CNC(=O)c1ccc(/C=C/C(=O)NCC(=O)N(C)c2ccc(C)c(COc3cccc4c3nc(COC)n4C)c2C)cc1`, the IC50 rises from 90 nM to 1000 nM (11-fold).

Going from `CNC(=O)c1ccc(/C=C/C(=O)NCC(=O)N(C)c2ccc(C)c(COc3cccc4c3nc(NC)n4C)c2C)cc1` to `CNC(=O)c1ccc(/C=C/C(=O)NCC(=O)N(C)c2ccc(C)c(COc3cccc4c3nc(SC)n4C)c2C)cc1`, the IC50 falls from 94 nM to 9.5 nM (9.9-fold). The second is the more potent here.

Compared with `CNC(=O)c1ccc(/C=C/C(=O)NCC(=O)N(C)c2ccc(Cl)c(COc3cccc4c(C)c(C)oc34)c2Cl)cc1`, `CCOC(=O)Cc1nc2c(OCc3c(C)ccc(N(C)C(=O)CNC(=O)/C=C/c4ccc(C(=O)NC)cc4)c3C)cccc2n1C` is 48-fold higher in IC50: 23 nM for the first, 1100 nM for the second. The first is the more potent here.

target: T2, B2 bradykinin receptor (Homo sapiens, UniProt P30411); assay: Inhibition specific binding of [3H]BK (1.0 nM) to human Bradykinin receptor B2 which was expressed in CHO (Chinese hamster ovary) cells by 50%.; assay type: cell-based
T2 sequence (P30411 whole entry): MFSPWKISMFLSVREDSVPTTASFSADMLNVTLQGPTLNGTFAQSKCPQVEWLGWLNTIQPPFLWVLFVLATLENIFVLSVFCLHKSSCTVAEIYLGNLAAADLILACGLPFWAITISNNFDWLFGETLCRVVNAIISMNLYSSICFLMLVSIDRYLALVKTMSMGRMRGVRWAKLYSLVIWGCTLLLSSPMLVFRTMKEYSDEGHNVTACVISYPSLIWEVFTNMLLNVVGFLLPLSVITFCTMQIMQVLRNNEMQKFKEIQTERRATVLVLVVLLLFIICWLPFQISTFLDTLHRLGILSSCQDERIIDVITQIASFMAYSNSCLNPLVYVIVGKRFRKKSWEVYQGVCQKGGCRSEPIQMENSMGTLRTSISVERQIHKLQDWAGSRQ
In short: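 CHO (dhfr−) cells stably expressing human B2 receptor, seeded at 3.0 × 10^4 cells/well and cultured 1 day. Whole cells incubated with 1.0 nM [3H]BK plus compound for 2 h at 4 °C in HEPES/N-methyl-D-glucamine buffer pH 7.2 with bacitracin, enalaprilat and BSA. Washed, solubilized in SDS/NaOH and counted. Nonspecific binding with 1 μM BK; DMSO below 3%; three experiments.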

First: Cc1cnc2cccc(OCc3c(C)ccc(N(C)C(=O)CNC(=O)/C=C/c4ccc(C(=O)N(C)C)cc4)c3C)c2n1
Second: CNC(=O)c1ccc(/C=C/C(=O)NCC(=O)N(C)c2ccc(C)c(COc3cccc4ncc(C)nc34)c2C)cc1
The IC50 of the first is 7.6-fold higher: 130 nM for the first, 17 nM for the second. The second is the more potent here.

First: CCn1c(C)nc2c(OCc3c(Cl)ccc(N(C)C(=O)CNC(=O)/C=C/c4ccc(C(=O)NC)cc4)c3Cl)cccc21
Second: CNC(=O)c1ccc(/C=C/C(=O)NCC(=O)N(C)c2ccc(Cl)c(COc3cccc4c3nc(-c3ccccc3)n4C)c2Cl)cc1
The IC50 of the first is lower: 48 nM for the first, greater than 1000 nM for the second. The first is the more potent here.

Compared with `CNC(=O)c1ccc(/C=C/C(=O)NCC(=O)N(C)c2ccc(C)c(COc3cccc4c3nc(C(C)=O)n4C)c2C)cc1`, `CNC(=O)c1ccc(/C=C/C(=O)NCC(=O)N(C)c2ccc(C)c(COc3cccc4c3nc(N(C)C)n4C)c2C)cc1` is 1.7-fold higher in IC50: 94 nM for the first, 160 nM for the second. The first is the more potent here.

First: Cc1cnc2cccc(OCc3c(Cl)ccc(N(C)C(=O)CNC(=O)/C=C/c4ccc(N5CCCC5=O)cc4)c3Cl)c2n1
Second: Cc1cnc2cccc(OCc3c(Cl)ccc(N(C)C(=O)CNC(=O)/C=C/c4ccc(C(=O)N(C)C)cc4)c3Cl)c2n1
The IC50 of the first is 1.7-fold lower: 26 nM for the first, 44 nM for the second. The first is the more potent here.

First: CNC(=O)c1ccc(/C=C/C(=O)NCC(=O)N(C)c2ccc(C)c(COc3cccc4ccc(C)nc34)c2C)cn1
Second: CNC(=O)c1ccc(/C=C/C(=O)NCC(=O)N(C)c2ccc(C)c(COc3cccc4ncc(C)nc34)c2C)cn1
The IC50 of the first is 10-fold lower: 58 nM for the first, 590 nM for the second.

First: Cc1nc2c(OCc3c(Cl)ccc(N(C)C(=O)CNC(=O)/C=C/c4ccc(C(=O)N(C)C)cc4)c3Cl)cccn2c1Br
Second: CNC(=O)c1ccc(/C=C/C(=O)NCC(=O)N(C)c2ccc(Cl)c(COc3cccn4c(Br)c(C)nc34)c2Cl)cc1
The IC50 of the first is 4.1-fold lower: 2.2 nM for the first, 9 nM for the second.

First: Cc1ccc2cccc(OCc3c(Cl)ccc(N(C)C(=O)CNC(=O)/C=C/c4ccc(C(=O)Nc5ccccn5)cc4)c3Cl)c2n1
Second: Cc1ccc2cccc(OCc3c(Cl)ccc(N(C)C(=O)CNC(=O)/C=C/c4ccc(C(=O)Nc5ccccc5)cc4)c3Cl)c2n1
The IC50 of the first is 2.7-fold higher: 30 nM for the first, 11 nM for the second. The second is the more potent here.

Going from `Cc1ccc2cccc(OCc3c(C)ccc(N(C)C(=O)CNC(=O)/C=C/c4ccc(N5CCCC5=O)nc4)c3C)c2n1` to `CC(=O)Nc1ccc(/C=C/C(=O)NCC(=O)N(C)c2ccc(C)c(COc3cccc4ncc(C)nc34)c2C)cn1`, the IC50 rises from 39 nM to 130 nM (3.3-fold). The first is the more potent here.

Compared with `CCOc1nc2c(OCc3c(C)ccc(N(C)C(=O)CNC(=O)/C=C/c4ccc(C(=O)NC)cc4)c3C)cccc2n1C`, `CNC(=O)c1ccc(/C=C/C(=O)NCC(=O)N(C)c2ccc(C)c(COc3cccc4c3nc(COC)n4C)c2C)cc1` is 12-fold higher in IC50: 730 nM for the first, 9100 nM for the second.

Going from `CNC(=O)c1ccc(/C=C/C(=O)NCC(=O)N(C)c2ccc(C)c(COc3cccc4c3nc(NC)n4C)c2C)cc1` to `CNC(=O)c1ccc(/C=C/C(=O)NCC(=O)N(C)c2ccc(C)c(COc3cccc4c3nc(SC)n4C)c2C)cc1`, the IC50 falls from 670 nM to 79 nM (8.5-fold). The second is the more potent here.

Compared with `CNC(=O)c1ccc(/C=C/C(=O)NCC(=O)N(C)c2ccc(Cl)c(COc3cccc4c(C)c(C)oc34)c2Cl)cc1`, `CCOC(=O)Cc1nc2c(OCc3c(C)ccc(N(C)C(=O)CNC(=O)/C=C/c4ccc(C(=O)NC)cc4)c3C)cccc2n1C` is 31-fold higher in IC50: 270 nM for the first, 8400 nM for the second.
